From ChEMBL document CHEMBL1142593, “Physaloside A, an acylated sucrose ester from Physalis viscosa” (J Nat Prod, 2005)

Experiments:
Klebsiella pneumoniae = assay: Antibacterial activity against Klebsiella pneumoniae after 18 hrs; format: functional, organism-based
How it was run: (§1)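 Strains first grown on Mueller-Hinton agar, then in Mueller-Hinton broth with CaCl2/MgCl2 for 18 h at 37 °C. Serial dilutions were made (K. pneumoniae and P. aeruginosa […]) and equilibrated 30 min at 37 °C. Cultures were added to the samples, shaken 18 h at 37 °C and 60% humidity, and read at OD650. Controls were no inhibitor and 50 µg/mL streptomycin.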

Pseudomonas aeruginosa = assay: Antibacterial activity against Pseudomonas aeruginosa after 18 hrs; format: functional, organism-based; how it was run: as §1
Staphylococcus aureus = assay: Antibacterial activity against Staphylococcus aureus after 18 hrs; format: functional, organism-based; how it was run: as §1
Streptococcus pneumoniae = assay: Antibacterial activity against Streptococcus pneumoniae after 18 hrs; format: functional, organism-based; how it was run: as §1
THP-1 = assay: Cytotoxicity against human THP1 cells after 72 hrs by WST1 assay; format: cell-based; conditions: THP-1, 72 h
How it was run: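 Cells were kept in RPMI 1640 with 10% FBS, 2 mM L-glutamine, penicillin/streptomycin and 10 µM 2-mercaptoethanol at 37 °C, 5% CO2, and seeded at 2.5 × 10^4 cells/well. Samples were tested at 250 µg/mL final for 72 h. WST-1 was added for a further 1–2 h, then A450 was read. Controls were 10 µM camptothecin and 0.1% DMSO.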

[1] = Selectivity ratio of IC50 for human THP1 cells to IC50 for Staphylococcus aureus; format: ADME, cell-based, THP-1
[2] = Selectivity ratio of IC50 for human THP1 cells to IC50 for Streptococcus pneumoniae; format: ADME, cell-based, THP-1
[3] = Selectivity ratio of IC50 for Klebsiella pneumoniae to IC50 for Staphylococcus aureus; format: functional
[4] = Selectivity ratio of IC50 for Pseudomonas aeruginosa to IC50 for Staphylococcus aureus; format: functional

- IC50 (Klebsiella pneumoniae): > 413 µM
- IC50 (Pseudomonas aeruginosa): > 413 µM
- IC50 (Staphylococcus aureus): 52 µM
- IC50 (Streptococcus pneumoniae): 57 µM
SMILES: CCCCCCCCCCCC(=O)O[C@H]1[C@@H](O[C@@]2(CO)O[C@@H](CO)[C@H](O)[C@H]2O)O[C@H](CO)[C@@H](O)[C@@H]1OC(=O)C=C(C)C [PHYSALOSIDE A]
- IC50 (THP-1): > 800 µM
- selectivity ratio [1]: > 10
- selectivity ratio [2]: > 10
- Ratio IC50 [3]: > 8
- Ratio IC50 [4]: > 8
